# Measurements of several laboratories.
# Each line is one published result; the experiments were not run side by side.
# Target: Glycogen synthase kinase-3 beta (GSK3B, Homo sapiens, UniProt P49841)
# Method: competition with immobilised ligand
SMILES,test,setting,remaining binding [%]
Cc1cc(NC(=O)c2cccc(S(F)(F)(F)(F)F)c2)cc(-n2ccn3nc(-c4cccnc4)cc23)c1,cell-free assay,1 µM,85.4
O=C(c1ccc(Nc2nccc(-c3cc4ccccc4s3)n2)cc1)N1CCC(N2CCCC2)CC1,binding,1 µM,95
FC(F)(F)Oc1cccc(-c2cnc3ccc(-c4ccncc4)nn23)c1,cell-free assay,5 µM,78
Cc1cnc(Nc2ccc(C(=O)N3CCC(N4CCCC4)CC3)cc2)nc1-c1cc2ccccc2s1,binding,1 µM,51
CNC(=O)[C@@H]1CC[C@@H](n2c(-c3ccc4cnccc4c3)nc3ccc(C(=O)NCc4cccc(C(N)=O)c4)cc32)C1,binding,1 µM,95
F[C@@H]1CCN(c2nccc(-c3cnn4ncccc34)n2)C1,binding,1 µM,75
Cc1nc(Cc2cccc(C(F)(F)F)c2)sc1-c1ccc(C(N)=O)nc1,cell-free assay,1 µM,100
O=C(NCC1CCOCC1)c1n[nH]cc1NC(=O)c1c(F)cccc1F,binding,1 µM,0.2
COc1cc(-c2cn(C3CCc4ccccc4N(CC(F)(F)F)C3=O)nn2)ccc1-n1ccc(C)n1 (stereo not shown),cell-free assay,1 µM,85
COC(=O)Nc1nc2ccc(C(=O)c3ccccc3)cc2[nH]1,cell-free assay,10 µM,35
O=C(NCCCN1CCOCC1)c1ccc(Nc2nccc(-c3cc4ccccc4s3)n2)cc1,binding,1 µM,73
Nc1ncc2c(n1)-c1c([nH]c3ccc(C#CC4CC4)cc13)CCCC2,binding,1 µM,98
c1cncc(-c2cccc(Nc3nccc(NC4CCCCC4)n3)c2)c1,binding,10 µM,89
c1cnn2ncc(-c3ccnc(N4CCC45COC5)n3)c2c1,binding,1 µM,77
COc1ncc2cc3ccccc3nc2c1C#N,cell-free assay,5 µM,99
CN([C@@H]1CCc2c(CC(=O)O)c3ccccc3n2C1)S(=O)(=O)c1ccc(F)cc1,cell-free assay,1 µM,93
C[C@@H]1CN(c2ccc3ncc(-c4ccc5[nH]nc(C6CC6)c5c4)n3n2)C[C@H](C)O1,binding,0.5 µM,74
N#Cc1ccc(Nc2ccc3[nH]c(=O)[nH]c3c2)c(Cl)c1,cell-free assay,1 µM,96
COc1cnc(Nc2cccc(S(N)(=O)=O)c2)nc1N1CCN(c2ccccc2)C(=O)C1,binding,1 µM,91
